Experimental data published in ChEMBL document CHEMBL1150763, “Discovery of imidazo[1,5-c]imidazol-3-ones: weakly basic, orally active factor Xa inhibitors” (J Med Chem, 2008).

Columns and labels:
Coagulation factor X = Coagulation factor X (Homo sapiens, UniProt P00742); test: Inhibition of human factor 10a
Plasma [1] = test: Anticoagulant potency in human plasma assessed as concentration required to double the time to clot formation by PT assay; format: functional
Summary of the method: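 Human normal plasma mixed with compound dilutions in DMSO (1.5 µL into 48.5 µL), preincubated 4 min at 37 °C, clotting started with thromboplastin and timed on an automatic coagulometer. Prolongation relative to DMSO; concentration doubling clotting time derived by least-squares regression; mean of duplicates.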

[2] = Basicity, pKa by titration method; format: physicochemical
Plasma [3] = test: Anticoagulant potency in mouse plasma assessed as concentration required to double the time to clot formation by PT assay; format: functional
Plasma [4] = test: Anticoagulant activity in mouse plasma assessed as ratio of prothrombin time in drug to untreated control at 30 mg/kg, po; format: functional
Summary of the method: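 Male ICR mice (30-35 g), fasted >12 h, dosed orally at 30 mg/kg as suspension in 0.5% methylcellulose; vehicle controls. Citrated aortic blood drawn 1 h post-dose under pentobarbital anaesthesia, spun 1000g 10 min to platelet-poor plasma. PT on 50 µL plasma preincubated 4 min at 37 °C, started with thromboplastin; clotting time expressed relative to control group (n = 3).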

CYP3A4 = CYP3A4 (Homo sapiens, UniProt P08684); test: Inhibition of CYP3A4 expressed in human B-lymphoblastoid cells at 10 uM; format: ADME, cell-based
Summary of the method: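 Recombinant CYP3A4 (10 nM, from CYP3A4-expressing human B-lymphoblastoid cells) incubated with 100 µM testosterone and 10 µM test compound for 30 min at 37 °C; 6β-hydroxytestosterone formation quantified by HPLC-UV.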

physchem = settings: buffer, pH 7.4
Rattus norvegicus [5] = test: Effect on bleeding time in Sprague-Dawley rat at 0.3 mg/kg, po; format: functional
Summary of the method: (§1)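 Male Sprague-Dawley rats (7 weeks old) dosed orally 18 h before measurement, then anesthetized with sodium pentobarbital. Tail transected 2-3 mm from the tip; blood blotted with filter paper every 30 s until bleeding stopped or 30 min elapsed. Bleeding time given as mean ± SEM, n = 6, compared with a vehicle group by one-tailed Shirley-Williams' test.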

Rattus norvegicus [6] = test: Effect on bleeding time in Sprague-Dawley rat at 1 mg/kg, po; format: functional; summary of the method: as §1

Coagulation factor X, sequence (P00742 41-179 limits assumed): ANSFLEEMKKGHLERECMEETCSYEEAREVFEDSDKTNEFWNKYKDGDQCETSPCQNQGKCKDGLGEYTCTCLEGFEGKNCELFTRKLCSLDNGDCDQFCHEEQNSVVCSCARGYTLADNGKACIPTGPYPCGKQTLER
Coagulation factor X, sequence (P00742 235-488 limits assumed): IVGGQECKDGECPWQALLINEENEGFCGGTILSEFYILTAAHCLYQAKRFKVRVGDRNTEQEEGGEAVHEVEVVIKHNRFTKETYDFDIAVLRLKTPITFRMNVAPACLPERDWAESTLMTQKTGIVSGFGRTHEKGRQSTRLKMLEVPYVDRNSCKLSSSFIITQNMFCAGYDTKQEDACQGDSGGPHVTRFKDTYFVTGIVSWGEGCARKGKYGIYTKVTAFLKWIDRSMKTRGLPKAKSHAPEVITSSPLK
CYP3A4, sequence (P08684 whole entry): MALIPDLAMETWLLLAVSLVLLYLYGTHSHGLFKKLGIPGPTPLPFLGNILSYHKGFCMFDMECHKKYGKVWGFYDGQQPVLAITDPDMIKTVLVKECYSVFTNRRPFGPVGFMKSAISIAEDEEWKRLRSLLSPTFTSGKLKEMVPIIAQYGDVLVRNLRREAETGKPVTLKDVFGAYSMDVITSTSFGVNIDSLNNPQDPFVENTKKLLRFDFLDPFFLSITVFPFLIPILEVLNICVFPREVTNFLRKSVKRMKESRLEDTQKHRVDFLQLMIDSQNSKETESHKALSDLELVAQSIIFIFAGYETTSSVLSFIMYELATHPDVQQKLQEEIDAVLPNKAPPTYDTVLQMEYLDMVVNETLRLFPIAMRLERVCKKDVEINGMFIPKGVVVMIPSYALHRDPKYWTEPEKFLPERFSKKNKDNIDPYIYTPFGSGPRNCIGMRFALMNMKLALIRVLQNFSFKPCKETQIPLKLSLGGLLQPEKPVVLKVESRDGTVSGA

Row | Structure (SMILES) | IC50 (Coagulation factor X) [nM] | pKa [2] | inhibition at 10 µM (CYP3A4) [%] | logD (physchem) | Activity (Plasma [1]) [µM] | Activity (Plasma [3]) [µM] | Ratio (Plasma [4]) | Time (Rattus norvegicus [5]) [s] | Time (Rattus norvegicus [6]) [s]
1 | Cn1ccnc1C1CCN(C(=O)CCS(=O)(=O)c2ccc3cc(Cl)ccc3c2)CC1 | 56 | – | – | – | 2.1 | – | – | – | –
2 | O=C(CCS(=O)(=O)c1ccc2cc(Cl)ccc2c1)N1CCC(n2ccnc2)CC1 | 1400 | – | – | – | 7 | – | – | – | –
3 | Cc1ncc(C2CCN(C(=O)CCS(=O)(=O)c3ccc4cc(Cl)ccc4c3)CC2)n1C | – | 8.2 | 25 | – | 0.56 | 3.4 | – | – | –
4 | CC(=O)CC(c1ccccc1)c1c(O)c2ccccc2oc1=O (stereo not drawn) [WARFARIN] | – | – | – | – | – | – | – | 445 | 1590
5 | Cc1nccn1CC1CCN(C(=O)CCS(=O)(=O)c2ccc3cc(Cl)ccc3c2)CC1 | 910 | – | – | – | 7.7 | – | – | – | –
6 | O=C(CCS(=O)(=O)c1ccc2cc(Cl)ccc2c1)N1CCC(c2cnc[nH]2)CC1 | 170 | 6.9 | – | 2 | 3 | – | – | – | –
7 | O=C(CCS(=O)(=O)c1ccc2cc(Cl)ccc2c1)N1CCC(c2ncc[nH]2)CC1 | 1600 | – | – | – | >10 | – | – | – | –
8 | Cc1nccn1CCCC1CCN(C(=O)CCS(=O)(=O)c2ccc3cc(Cl)ccc3c2)CC1 | 460 | – | – | – | >10 | – | – | – | –

The remaining molecules from weak to strong by IC50 (Coagulation factor X), led by results:

Row | IC50 (Coagulation factor X) [nM] | pKa [2] | inhibition at 10 µM (CYP3A4) [%] | logD (physchem) | Structure (SMILES) | Activity (Plasma [1]) [µM] | Activity (Plasma [3]) [µM] | Ratio (Plasma [4]) | Time (Rattus norvegicus [5]) [s] | Time (Rattus norvegicus [6]) [s]
9 | 23 | 8.2 | 42 | 2.2 | O=C(CCS(=O)(=O)c1ccc2cc(Cl)ccc2c1)N1CCC(c2cnc3n2CCCC3)CC1 | 0.48 | 3 | 1.1 | – | –
10 | 12 | 5.9 | – | 2.5 | O=C(CCS(=O)(=O)c1ccc2cc(Cl)ccc2c1)N1CCC(c2cnc3ccccn23)CC1 | 2.2 | – | – | – | –
11 | 5.3 | 5.4 | 62 | 2.5 | Cc1nc(C)n2c1CN(C1CCN(C(=O)CCS(=O)(=O)c3ccc4cc(Cl)ccc4c3)CC1)C2=O | 1.2 | 2.5 | 2 | – | –
